Active and inactive are the calls of the source.
Key:
[1] = target: T1, Protein cereblon/Histone-lysine N-methyltransferase EZH2 (Homo sapiens) (UniProt Q15910+Q96SW2); assay: PROTAC activity at CRBN E3 ligase/EZH2 in PRC2 complex in human WSUDLCL2 cells assessed as induction of RbAp48 degradation at 1 uM measured up to 2 hrs by Western blot analysis; type: cell-based; conditions: time hrs <=2
WSUDLCL2 [2] = assay: Inhibition of PRC2 in human WSUDLCL2 cells assessed as suppression H3K27 dimethylation at 10 uM incubated for 48 hrs by Western blot analysis; type: cell-based
Outline: (§1)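 Lysates run on SDS-PAGE and transferred to nitrocellulose. Membranes blocked with 5% skim milk for 2 h, primary antibody applied overnight at 4 °C, then secondary antibody and chemiluminescent detection of histone H3 methylation marks.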

[3] = target: T1, Protein cereblon/Histone-lysine N-methyltransferase EZH2 (Homo sapiens); assay: PROTAC activity at CRBN E3 ligase/EZH2 in PRC2 complex in human DU-145 cells assessed as induction of EED degradation by measuring reduction in EED protein level at 1 uM incubated for 48 hrs by Western blot analysis; type: cell-based
Outline: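 Cancer cell lines exposed to 1 μM compound for 48 h. Lysates immunoblotted (SDS-PAGE, nitrocellulose, 5% milk block, primary antibody overnight at 4 °C) for EZH2, SUZ12, EED, RbAp48 and H3K27me3. Bands quantified by densitometry and normalized to GAPDH.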

[4] = target: T1, Protein cereblon/Histone-lysine N-methyltransferase EZH2 (Homo sapiens); assay: PROTAC activity at CRBN E3 ligase/EZH2 in PRC2 complex in human WSUDLCL2 cells assessed as effect on EED mRNA expression at 1 uM incubated for 48 hrs by RT-qPCR analysis; type: cell-based
Outline: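 WSU-DLCL-2 cells treated 48 h with 1 μM compound. Total RNA extracted with Trizol and reverse-transcribed. SYBR qPCR run as 95 °C 30 s, then 40 cycles of 95 °C 6 s and 60 °C 20 s. PRC2 subunit mRNA normalized to the DMSO-treated group; mean SD, t-test.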

[5] = target: T1, Protein cereblon/Histone-lysine N-methyltransferase EZH2 (Homo sapiens); assay: PROTAC activity at CRBN E3 ligase/EZH2 in PRC2 complex in human WSUDLCL2 cells assessed as downregulation of RbAp48 expression at 1 uM pretreated with lenalidomide for 4 hrs followed by compound addition and measured after 48 hrs by Western blot analysis; type: cell-based
Outline: (§2)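 WSU-DLCL-2 cells pretreated 4 h with the named inhibitor, then compound added and incubated a further 48 h. EZH2, SUZ12, EED and RbAp48 measured by western blot (nitrocellulose transfer, skim-milk block, primary antibody overnight at 4 °C, chemiluminescent detection).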

WSUDLCL2 [6] = assay: Effect on Histone H3 methylation in human WSUDLCL2 cells assessed as reduction in H3K4me3 levels at upto 10 uM incubated for 48 hrs by Western blot analysis; type: functional, cell-based; conditions: dose microM <=10, time 48.0 hrs; outline: as §1
A549 = assay: Antiproliferative activity against human A549 cells harboring SWI/SNF mutant assessed as inhibition of cell growth at 10 uM treated for 9 days by optical microscopic analysis; type: functional, cell-based; conditions: time 9.0 day
Outline: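 Cells seeded at 5 × 10³ per well, grown 24 h, then exposed to compound at 10 μM for 9 days with medium refreshed. Cells were photographed and counted on days 1, 3, 5, 7 and 9. For lines 1-2, EZH2-targeting or control shRNA was induced in the cells. Mean SD of three independent experiments; t-test against control.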

[7] = target: T1, Protein cereblon/Histone-lysine N-methyltransferase EZH2 (Homo sapiens); assay: PROTAC activity at CRBN E3 ligase/EZH2 in PRC2 complex in human WSUDLCL2 cells assessed as induction of EZH2 degradation by measuring reduction in EZH2 protein level at 1 uM measured after 48 to 72 hrs by Western blot analysis; type: cell-based; conditions: time 48-72 hrs
MDA-MB-468 [8] = assay: Downregulation of CHEK1 mRNA expression in human MDA-MB-468 cells at 10 uM incubated for 48 hrs by qRT-PCR analysis; type: functional, cell-based
Outline: (§3)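 Cells treated 48 h. Total RNA extracted with Trizol, reverse-transcribed, and SYBR RT-qPCR run: 95 °C 30 s, then 40 cycles of 95 °C 6 s and 60 °C 20 s. mRNA normalized to the DMSO-treated group. Mean SD of three independent experiments, t-test versus DMSO.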

[9] = target: T1, Protein cereblon/Histone-lysine N-methyltransferase EZH2 (Homo sapiens); assay: PROTAC activity at CRBN E3 ligase/EZH2 in PRC2 complex in human WSUDLCL2 cells assessed as downregulation of SUZ12 expression at 1 uM pretreated with MLN4924 for 4 hrs followed by compound addition and measured after 48 hrs by Western blot analysis; type: cell-based; outline: as §2
[10] = target: T1, Protein cereblon/Histone-lysine N-methyltransferase EZH2 (Homo sapiens); assay: PROTAC activity at CRBN E3 ligase/EZH2 in PRC2 complex in human WSUDLCL2 cells assessed as induction of EED degradation at 1 uM incubated for 48 hrs by Western blot analysis relative to control; type: cell-based
Outline: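 WSU-DLCL-2 cells exposed to 1 μM compound for 48 h, with DMSO-treated cells as control. Bands quantified by densitometry and normalized to GAPDH. Mean SD from three independent experiments, t-test versus DMSO.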

MDA-MB-468 [11] = assay: Downregulation of TACC3 mRNA expression in human MDA-MB-468 cells at 10 uM incubated for 48 hrs by qRT-PCR analysis; type: functional, cell-based; outline: as §3
[12] = target: T1, Protein cereblon/Histone-lysine N-methyltransferase EZH2 (Homo sapiens); assay: PROTAC activity at CRBN E3 ligase/EZH2 in PRC2 complex in human WSUDLCL2 cells assessed as downregulation of EED expression at 1 uM pretreated with MG-132 for 4 hrs followed by compound addition and measured after 48 hrs by Western blot analysis; type: cell-based; outline: as §2
WSUDLCL2 [13] = assay: Inhibition of PRC2 in human WSUDLCL2 cells assessed as suppression H3K27 trimethylation incubated for 48 hrs by Western blot analysis; type: cell-based; outline: as §1
[14] = target: T1, Protein cereblon/Histone-lysine N-methyltransferase EZH2 (Homo sapiens); assay: PROTAC activity at CRBN E3 ligase/EZH2 in PRC2 complex in human WSUDLCL2 cells assessed as reduction in H3K27me3 level at 1 uM incubated for 48 hrs by Western blot analysis relative to control; type: cell-based; parameters: scale not given: the % may be the effect or the level left
Outline: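 WSU-DLCL-2 cells treated 48 h (1 μM for the single-concentration screen), lysed; SDS-PAGE, nitrocellulose transfer, 5% milk block, primary antibody 4 °C overnight, chemiluminescence. Bands quantified by densitometry, normalized to GAPDH, expressed relative to DMSO-treated cells; mean ± SD of three independent experiments, t-test.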

[15] = target: Polycomb protein EED (Homo sapiens) (UniProt O75530); assay: Binding affinity to EED in human WSUDLCL2 cells assessed as thermal stability by measuring shift in temperature at 60 uM pretreated with proteasome inhibitor MG132 for 1 hr followed by compound addition incubated for 2 hrs by cellular thermal shift based Western blot analysis; type: cell-based
Polycomb protein EED (Homo sapiens), sequence (O75530 2-441 limits assumed): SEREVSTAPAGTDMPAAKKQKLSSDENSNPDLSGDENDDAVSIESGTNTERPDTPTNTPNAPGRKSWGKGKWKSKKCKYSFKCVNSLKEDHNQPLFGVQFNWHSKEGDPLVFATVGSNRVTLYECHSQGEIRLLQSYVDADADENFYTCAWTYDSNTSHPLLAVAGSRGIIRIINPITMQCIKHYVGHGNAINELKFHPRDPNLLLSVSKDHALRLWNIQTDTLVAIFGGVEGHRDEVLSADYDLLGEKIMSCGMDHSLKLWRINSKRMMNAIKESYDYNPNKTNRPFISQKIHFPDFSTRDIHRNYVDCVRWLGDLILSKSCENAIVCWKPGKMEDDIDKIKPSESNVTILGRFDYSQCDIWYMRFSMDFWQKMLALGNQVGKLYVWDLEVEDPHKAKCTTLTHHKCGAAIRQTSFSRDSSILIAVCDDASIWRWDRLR
Outline: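 Cellular thermal shift: cells suspended at 1.5 × 10⁶/mL and pretreated with MG-132 (5 μM, 1 h), then given 60 μM compound for 2 h with a DMSO control. Cells were lysed in RIPA with cocktail for 1 h. Supernatant aliquots were heated 6 min at 45, 48, 51, 54, 57 and 60 °C and centrifuged 15 min. Soluble protein was immunoblotted; bands quantified by densitometry; three independent experiments.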

[16] = target: T1, Protein cereblon/Histone-lysine N-methyltransferase EZH2 (Homo sapiens); assay: PROTAC activity at CRBN E3 ligase/EZH2 in PRC2 complex in human WSUDLCL2 cells assessed as induction of SUZ12 degradation by measuring reduction in SUZ12 protein level at 1 uM measured after 48 to 72 hrs by Western blot analysis; type: cell-based; conditions: time 48-72 hrs

T1 sequence (Q15910 whole entry, looked up): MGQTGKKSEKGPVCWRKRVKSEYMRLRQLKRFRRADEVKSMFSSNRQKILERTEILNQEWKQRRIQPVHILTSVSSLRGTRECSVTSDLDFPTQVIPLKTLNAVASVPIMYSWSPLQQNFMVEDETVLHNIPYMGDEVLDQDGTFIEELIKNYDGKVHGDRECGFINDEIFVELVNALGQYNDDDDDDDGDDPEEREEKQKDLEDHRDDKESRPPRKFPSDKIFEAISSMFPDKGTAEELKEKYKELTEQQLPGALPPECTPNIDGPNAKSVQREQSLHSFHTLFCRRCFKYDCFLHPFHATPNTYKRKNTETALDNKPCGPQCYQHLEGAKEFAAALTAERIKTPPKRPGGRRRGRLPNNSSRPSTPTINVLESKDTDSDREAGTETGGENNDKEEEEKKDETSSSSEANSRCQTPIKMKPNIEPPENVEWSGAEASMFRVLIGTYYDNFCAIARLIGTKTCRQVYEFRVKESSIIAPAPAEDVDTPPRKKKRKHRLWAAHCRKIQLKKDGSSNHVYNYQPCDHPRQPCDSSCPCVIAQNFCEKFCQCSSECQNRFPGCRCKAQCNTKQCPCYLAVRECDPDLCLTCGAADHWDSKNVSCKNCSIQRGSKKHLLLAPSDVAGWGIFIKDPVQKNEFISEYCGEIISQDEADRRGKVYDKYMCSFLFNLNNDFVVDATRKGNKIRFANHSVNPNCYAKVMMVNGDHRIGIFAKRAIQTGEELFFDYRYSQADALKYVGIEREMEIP
T1 sequence (Q96SW2 whole entry, looked up): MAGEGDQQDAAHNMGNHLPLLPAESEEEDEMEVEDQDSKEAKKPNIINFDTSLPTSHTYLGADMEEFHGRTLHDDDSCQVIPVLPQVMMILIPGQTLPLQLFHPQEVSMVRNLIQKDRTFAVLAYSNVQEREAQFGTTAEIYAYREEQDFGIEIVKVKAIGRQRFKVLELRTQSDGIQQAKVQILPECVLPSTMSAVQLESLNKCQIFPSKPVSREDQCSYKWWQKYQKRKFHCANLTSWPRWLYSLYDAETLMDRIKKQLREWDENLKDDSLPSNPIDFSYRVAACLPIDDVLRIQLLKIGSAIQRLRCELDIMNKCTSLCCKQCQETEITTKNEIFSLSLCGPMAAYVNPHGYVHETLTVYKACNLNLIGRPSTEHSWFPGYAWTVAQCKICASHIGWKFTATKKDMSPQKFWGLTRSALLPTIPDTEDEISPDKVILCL

CCN(c1cc(-c2ccc(CN3CCN(CCCCCCCOc4cccc5c4C(=O)N(C4CCC(=O)NC4=O)C5=O)CC3)cc2)cc(C(=O)NCc2c(C)cc(C)[nH]c2=O)c1C)C1CCOCC1 (configuration not stated)
active: inhibition (WSUDLCL2 [2]) | Activity [3] | Activity (A549) | Activity [7] | Activity (MDA-MB-468 [8]) | Activity (MDA-MB-468 [11]) | inhibition (WSUDLCL2 [13]) Dose-Dependent Effect | Activity [16]
83%: Activity [14]
75%: Activity [10]
inactive: Activity [1] | Activity [4] | Activity [5] | Activity (WSUDLCL2 [6]) | Activity [9] | Activity [12] | Activity [15]

Reference: ChEMBL document CHEMBL5038571, “Design and Synthesis of EZH2-Based PROTACs to Degrade the PRC2 Complex for Targeting the Noncatalytic Activity of EZH2” (J Med Chem, 2021)
